Experiments:
[1] = molecular target: T1, Transcriptional activator protein LasR (Pseudomonas aeruginosa (strain ATCC 15692 / PAO1 / 1C / PRS 101 / LMG12228)) (UniProt P25084); assay: Antagonist activity at Pseudomonas aeruginosa PAO1 MW1 (pUM15) LasR assessed as inhibition of OdDHL-induced quorum sensing activation at 10 uM after 8 hrs by […] relative to untreated control; format: functional
T1 sequence (whole entry): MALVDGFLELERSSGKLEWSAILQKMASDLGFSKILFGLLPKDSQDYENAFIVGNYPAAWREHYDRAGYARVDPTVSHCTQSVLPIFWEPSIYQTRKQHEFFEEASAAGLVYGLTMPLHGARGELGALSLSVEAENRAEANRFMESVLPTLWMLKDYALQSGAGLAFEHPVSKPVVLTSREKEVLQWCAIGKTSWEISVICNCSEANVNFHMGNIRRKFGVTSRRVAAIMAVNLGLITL
How it was run: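 P. aeruginosa PAO1 MW1 (pUM15) lacks functional LasI and carries a LasR-responsive promoter driving YFP, so fluorescence is the read-out. Compounds were tested at 10 µM. […] Background from wells with no compound or AHL was subtracted. Assays were done in triplicate.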

[2] = system: Escherichia coli DH5[alpha]; assay: Antagonist activity at Escherichia coli DH5alpha (pJN105L + pSC11) LasR assessed as inhibition of OdDHL-induced quorum sensing activation at 10 uM after 8 hrs by beta-galactosidase reporter gene assay relative to untreated control; format: functional
[3] = system: Escherichia coli DH5[alpha]; assay: Agonist activity at Escherichia coli DH5alpha (pJN105L + pSC11) LasR at 10 uM after 8 hrs by beta-galactosidase reporter gene assay relative to OdDHL; format: functional
[4] = Agonist activity at Escherichia coli DH5alpha (pJN105L + pSC11) LasR after 8 hrs by beta-galactosidase reporter gene assay relative to OdDHL; format: functional, Escherichia coli DH5[alpha]
[5] = molecular target: T2, Transcriptional activator protein LuxR (Aliivibrio fischeri) (UniProt P12746); assay: Antagonist activity at Vibrio fischeri ESI 114 (delta-LuxI) LuxR assessed as inhibition of […]-induced quorum sensing activation at 10 uM after 8 hrs by […] relative to untreated control; format: functional
T2 sequence (whole entry): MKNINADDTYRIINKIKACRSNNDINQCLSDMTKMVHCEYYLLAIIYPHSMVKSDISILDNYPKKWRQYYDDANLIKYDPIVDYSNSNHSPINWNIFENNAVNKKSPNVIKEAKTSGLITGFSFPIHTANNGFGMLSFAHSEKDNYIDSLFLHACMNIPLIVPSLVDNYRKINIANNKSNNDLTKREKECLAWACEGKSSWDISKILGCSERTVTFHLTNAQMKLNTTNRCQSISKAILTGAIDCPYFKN

[6] = molecular target: T2, Transcriptional activator protein LuxR (Aliivibrio fischeri); assay: Agonist activity at Vibrio fischeri ESI 114 (delta-LuxI) LuxR at 10 uM after 8 hrs by […] relative to […]; format: functional
How it was run: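 V. fischeri ESI 114 lacking LuxI synthase but keeping its native lux operon; LuxR activity read as luminescence. Compounds were screened at 10 µM alone, without native AHL. Signal was normalized to the native-ligand positive control.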

[7] = molecular target: T3, Transcriptional activator protein TraR (Agrobacterium tumefaciens) (UniProt P33905); assay: Agonist activity at Agrobacterium tumefaciens WCF (pCF372) TraR at 10 uM after 8 hrs by beta-galactosidase reporter gene assay relative to […]; format: functional
T3 sequence (whole entry): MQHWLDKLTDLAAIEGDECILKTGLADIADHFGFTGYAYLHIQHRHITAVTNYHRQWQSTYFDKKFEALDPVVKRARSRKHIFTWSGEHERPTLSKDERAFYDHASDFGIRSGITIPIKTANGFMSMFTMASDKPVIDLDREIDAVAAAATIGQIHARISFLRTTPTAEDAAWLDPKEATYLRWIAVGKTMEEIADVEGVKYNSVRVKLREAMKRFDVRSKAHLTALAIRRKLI

[8] = system: Pseudomonas aeruginosa; assay: Growth inhibition of Pseudomonas aeruginosa PAO1 MW1 (pUM15) at 10 uM after 4 to 16 hrs; format: organism-based; details: in vivo
How it was run: (§1)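 Bacterial growth was monitored over the reporter gene assay time course (4–16 h) with compounds at 10 µM.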

[9] = system: Escherichia coli; assay: Growth inhibition of Escherichia coli DH5alpha (pJN105L + pSC11) at 10 uM after 4 to 16 hrs; format: organism-based, DH5[alpha]; details: in vivo; how it was run: as §1
[10] = system: Aliivibrio fischeri; assay: Growth inhibition of Vibrio fischeri ESI 114 (delta-LuxI) at 10 uM after 4 to 16 hrs; format: organism-based; details: in vivo; how it was run: as §1
[11] = system: Agrobacterium tumefaciens; assay: Growth inhibition of Agrobacterium tumefaciens WCF (pCF372) at 10 uM after 4 to 16 hrs; format: organism-based; details: in vivo; how it was run: as §1
[12] = molecular target: T1, Transcriptional activator protein LasR (Pseudomonas aeruginosa (strain ATCC 15692 / PAO1 / 1C / PRS 101 / LMG12228)); assay: Agonist activity at Pseudomonas aeruginosa PAO1 MW1 (pUM15) LasR at 10 uM after 8 hrs by YFP fluorescence reporter gene assay relative to OdDHL
[13] = Antagonist activity at Escherichia coli DH5alpha (pJN105L + pSC11) LasR assessed as inhibition of OdDHL-induced quorum sensing activation after 8 hrs by beta-galactosidase reporter gene assay; format: functional, Escherichia coli DH5[alpha]
[14] = molecular target: T3, Transcriptional activator protein TraR (Agrobacterium tumefaciens); assay: Antagonist activity at Agrobacterium tumefaciens WCF (pCF372) TraR assessed as inhibition of […]-induced quorum sensing activation at 10 uM after 8 hrs by beta-galactosidase reporter gene assay relative to untreated control; format: functional
[15] = molecular target: T4, Transcriptional activator protein LuxR (Aliivibrio fischeri, UniProt P12746); assay: Antagonist activity at Vibrio fischeri ESI 114 (delta-LuxI) LuxR assessed as inhibition of OHHL-induced quorum sensing activation after 8 hrs by […]
T4 sequence (P12746 whole entry): T2 sequence (whole entry)

[16] = molecular target: T5, Transcriptional activator protein LasR (Pseudomonas aeruginosa (strain ATCC 15692 / PAO1 / 1C / PRS 101 / LMG12228), UniProt P25084); assay: Agonist activity at Pseudomonas aeruginosa PAO1 MW1 (pUM15) LasR after 8 hrs by YFP fluorescence reporter gene assay relative to OdDHL
T5 sequence (P25084 whole entry): T1 sequence (whole entry)

SMILES | inhibition [1] | inhibition [2] | Activity [3] | EC50 [4] | inhibition [5] | Activity [6] | Activity [7] | Activity [8] | Activity [9] | Activity [10] | Activity [11] | Activity [12] | IC50 [13] | inhibition [14] | IC50 [15] | EC50 [16]
O=C(CCc1cc2ccccc2[nH]1)N[C@H]1CCSC1=O | -7% | 16% | 4% | 1800 nM | 68% | 0% | 0% | Non-toxic | Non-toxic | Non-toxic | Non-toxic | 10% | – | – | – | –
CCCCCCCC(=O)N[C@H]1CCSC1=O | -7% | 64% | 85% | – | 80% | 0% | 0% | Non-toxic | Non-toxic | Non-toxic | Non-toxic | 0% | 140 nM | 99% | 130 nM | –
O=C(Cc1ccccc1)NC1CCSC1=O (racemic) | – | 61% | 3% | – | 30% | 0% | 0% | Non-toxic | Non-toxic | Non-toxic | Non-toxic | 17% | – | 13% | – | –
O=C(Cc1ccc(-c2ccccc2)cc1)N[C@H]1CCSC1=O | – | 56% | 9% | – | 98% | 0% | 0% | Non-toxic | Non-toxic | Non-toxic | Non-toxic | 3% | 2900 nM | 9% | 350 nM | –
O=C(Cc1ccc(Br)cc1)N[C@H]1CCSC1=O | – | 80% | 2% | – | 97% | 0% | 0% | Non-toxic | Non-toxic | Non-toxic | Non-toxic | 8% | 400 nM | – | 770 nM | –
COc1ccc(CC(=O)N[C@H]2CCSC2=O)cc1 | – | 51% | 1% | – | 70% | 1% | 0% | Non-toxic | Non-toxic | Non-toxic | Non-toxic | 7% | 7200 nM | – | – | –
O=C(Cc1ccccc1)N[C@H]1CCSC1=O | – | 65% | 2% | – | 34% | 0% | 3% | Non-toxic | Non-toxic | Non-toxic | Non-toxic | 2% | 2500 nM | – | – | –
O=C(Cc1cccc([N+](=O)[O-])c1)NC1CCSC1=O (racemic) | – | -3% | 81% | – | 30% | 26% | 0% | Non-toxic | Non-toxic | Non-toxic | Non-toxic | 3% | – | 30% | – | –
CCCCCCCCCCCC(=O)N[C@H]1CCSC1=O | – | – | 94% | 1900 nM | 57% | 0% | 0% | Non-toxic | Non-toxic | Non-toxic | Non-toxic | 42% | – | 6% | – | 21000 nM
CCCCCC(=O)N[C@H]1CCSC1=O | – | 59% | 1% | – | 93% | 0% | 0% | Non-toxic | Non-toxic | Non-toxic | Non-toxic | 20% | 1100 nM | – | 840 nM | –
COc1ccc(CC(=O)NC2CCSC2=O)cc1 (racemic) | – | 48% | 0% | – | 59% | 0% | – | Non-toxic | Non-toxic | Non-toxic | Non-toxic | 4% | – | – | – | –
CCCCCCCCCC(=O)CC(=O)NC1CCSC1=O (racemic) | – | – | 102% | – | 91% | 0% | 1% | Non-toxic | Non-toxic | Non-toxic | Non-toxic | 127% | – | 51% | – | –
O=C(CCc1cc2ccccc2[nH]1)NC1CCSC1=O (racemic) | – | 54% | 72% | – | 75% | 0% | 6% | Non-toxic | Non-toxic | Non-toxic | Non-toxic | 3% | – | – | – | –
O=C(Cc1ccc(Br)cc1)NC1CCSC1=O (racemic) | – | 68% | 8% | – | 91% | 0% | 1% | Non-toxic | Non-toxic | Non-toxic | Non-toxic | 5% | – | 25% | – | –
O=C(Cc1ccc(-c2ccccc2)cc1)NC1CCSC1=O (racemic) | – | 45% | – | – | 85% | 0% | 11% | Non-toxic | Non-toxic | Non-toxic | Non-toxic | 1% | – | 26% | – | –
CCCC(=O)N[C@H]1CCSC1=O | – | 17% | 4% | – | 42% | 0% | 0% | Non-toxic | Non-toxic | Non-toxic | Non-toxic | 22% | – | – | – | –
